# T cruzi repl: blocks replication of Trypanosoma cruzi; T. cruzi beta-gal in NIH3T3, luminescence, 90 h; inhibition, % (test concentration not listed); actives 1.4% (n = 300,000);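 active = mean inhibition across valid replicates above about 55%, limit read from the data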;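 note: signal also drops with host cell toxicity which is not excluded here; 0% = plate median of DMSO wells and 100% = zero luminescence signal; higher percent means less beta-gal luminescence so fewer parasites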
#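 compound dosing = single 50 nL compound addition per well in DMSO | material = NIH/3T3 host cells with β-galactosidase reporter T. cruzi | input = 5,000 host fibroblasts per well | timing = ≥90 h infection period, 3 h prior cell attachment | read-out basis = percent inhibition of parasite-derived β-gal signal | detection = GalScreen β-gal luminescence, detergent lysis, 60 min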
# Glyco luc inh: N-linked glycosylation inhibition; D54 ERlucT glycosylation luciferase reporter, 24 h; percent of 100 nM tunicamycin response; reporter increase, % at 12.5 µM; actives 0.23% (n = 360,000); AID 588692;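 active = mean luciferase reporter signal, scaled so untreated is 0 and the glycosylation-blocking control 100, at or above a set limit in every replicate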;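 note: luciferase carries N-glycosylation sites so blocking glycosylation raises the light; 0% = median of neutral control wells and 100% = median of 100 nM tunicamycin wells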
# PvdQ acylase: P. aeruginosa PvdQ acylase inhibition; actives 0.063% (n = 340,000); AID 488965; purified PvdQ acylase, fluorescence plate reader; inhibition, % at 10 µM; in the data active = inhibition above about 30%, passing the limit was not always enough;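 note: 0% = vehicle neutral wells and 100% = reference inhibitor wells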
# CaV13 FRET inh: Disruptors of the CACNA1D IQ motif to Ca2+-dependent inactivation inhibitor domain association, primary screening, Förster resonance energy transfer in intact living …; HEK cells, CFP/YFP FRET ICDI-IQ, plate reader, 10 min; percent FRET-ratio fall versus neutral wells; inhibition, % at 12.3 µM; actives 0.098% (n = 340,000); AID 743397;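 active = mean replicate inhibition of at least 30% and at least 1% of replicates passing that level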;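 note: 0% = median of the neutral control wells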
# PfHsp90 yeast 2: inhibits growth of yeast expressing Plasmodium falciparum Hsp90 | S. cerevisiae expressing PfHsp90, BacTiter-Glo ATP, 48 h; yeast lacking PDR1 and PDR3 efflux regulators | inhibition, % at 9.4 µM | actives 0.32% (n = 310,000) | AID 504621;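 active = every replicate shows inhibition above about 80%, whatever the replicate mean, limit read from the data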;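 note: 0% = DMSO neutral controls and 100% = 20 µM radicicol positive controls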
# HSF-1 act: increases HSF-1 driven luciferase reporter signal; actives 1.7% (n = 300,000); activation, % at 9 µM; AID 504408; NIH3T3-HGL HSF-1 luciferase reporter, MG132, 8 h; 100% = twice DMSO control signal;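 active = mean replicate activation of at least 50% with a set share of replicates each reaching 50%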;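 note: 0% = median of the neutral control wells and 100% = twice that signal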
# Numbers without * were called inactive; ? = inconclusive; / = no result shown. The list is not random: actives were taken first. Their share in the collection is about 3%.
SMILES,T cruzi repl,Glyco luc inh,PvdQ acylase,CaV13 FRET inh,PfHsp90 yeast 2,HSF-1 act
CNC(=O)NC(=O)C(C)OC(=O)c1c2c(nc3ccccc13)/C(=C/c1cccs1)CC2 (centres undefined),2,-3,-13,-27,-22,60*
COCCn1c(=O)[nH]c2cc(C(=O)N3CCN(c4cccc(Cl)c4)CC3)ccc2c1=O,29,2,-8,-4,-21,53*
COc1ccc2[nH]c(C)c(CCNc3ccc(C(F)(F)F)cc3[N+](=O)[O-])c2c1,44,-3,-1,-3,-46,61*
O=C(Nc1ccc(N2CCCC2)c(Cl)c1)c1ccc(Br)o1,55*,-6,-2,-8,-15,9
CCC(C)NC(=O)Cc1ccc(-c2ccccc2)cc1 (centres undefined),62*,-1,-14,-6,-34,1
COc1ccc(C2c3c(ncn(Cc4ccco4)c3=N)Oc3ccc4ccccc4c32)cc1 (centres undefined),9,-3,-8,-3,3,69*
CC(C)CCNC(=O)CCCOc1cc(=O)n(C)c2ccccc12,22,31*,-2,-3,1,42
COc1ccc(-c2csc(-c3ccccc3)n2)c(OC)c1,-9,-9,15,0,-7,54*
O=C(Nc1ccc(N2CCCC2)c(Cl)c1)c1ccc2c(c1)OCCO2,59*,-8,-6,-5,4,36
CCc1ccc(C(=O)Cn2ncc(Cl)c(Cl)c2=O)cc1,60*,6,9,/,0,-80
Cc1cc2nc(C(C)(C)C)c(Cc3ccccc3C(F)(F)F)n2c(C)c1Br,/,/,/,-6,/,/
Cn1cc(C(=O)N/N=C/C(Br)=C\c2ccccc2)ccc1=O,-27,?,-5,/,16,87*
Cc1ccc(O)c(C(=O)c2cc(C(=O)NCCc3ccccc3)c(=O)n(CCc3ccccc3)c2)c1,61*,-2,-5,-17,-7,10
CCc1ccc(NC(=O)c2cc(-c3ccco3)on2)cc1,-6,4,-3,-6,18,80*
CN(C)C(=O)c1cccc(-c2cnc3c(NC=O)cc(-c4ccccc4Cl)cn23)c1,/,35*,/,-5,/,/
CC(C)CCNC(=O)C(c1ccc(O)cc1)N(Cc1cccs1)C(=O)C1COc2ccccc2O1 (centres undefined),64*,-7,-9,-3,-13,22
COc1ccccc1N1CCN(C(=O)c2ccc3[nH]c4c(c3c2)CC(C)CC4)CC1 (centres undefined),57*,0,6,-4,-31,12
Cc1cc(SCC(=O)N/N=C/c2ccc(O)cc2O)c(C)cc1Br,62*,-1,-10,-6,19,38
O=C(NCCCCc1ccccc1)c1cc([N+](=O)[O-])cc([N+](=O)[O-])c1,63*,2,-23,-2,-25,7
COC(=O)c1ccc(COc2ccccc2/C=C(\C#N)C(=O)Nc2c(C)cc(C)cc2C)cc1,47,?,-11,-5,-25,93*
Cc1ccc(Cl)cc1N1CCN(C2CCCCC2NS(=O)(=O)c2ccccc2)CC1 (centres undefined),42,-9,-16,/,3,76*
S=C(Nc1ccccc1)N1CCC(C2CCN(C(=S)Nc3ccccc3)CC2)CC1,5,/,/,/,/,-2
COc1cccc(OCc2nc3ccccc3[nH]2)c1,4,-3,-2,-8,15,44
CN(CC(=O)Nc1ccc(F)c(F)c1F)C(=O)CCN1C(=O)C2CC=CCC2C1=O (centres undefined),/,2,/,-10,/,/
COc1cc(/C=N/NC(=O)c2cccs2)ccc1O,-1,1,7,-2,10,41
SMILES,T cruzi repl,Glyco luc inh,PvdQ acylase,CaV13 FRET inh,PfHsp90 yeast 2,HSF-1 act
c1ccc(-c2nc(-c3ccco3)cs2)nc1,-8,-1,-9,-8,-5,36
CC(=O)Nc1cccc(-c2ccnc3c2CC(C)(C(=O)Nc2ccc(C(C)C)cc2)O3)c1 (centres undefined),/,4,/,-9,/,/
COc1cccc(C=NNC(=S)NC2CC3CCC2C3)c1O (centres undefined),/,/,/,-12,/,/
CCOC(=O)c1c(C)n(C)c2ccc(O)c(CN3CCC(C)CC3)c12,40,1,2,/,1,-2
Cc1noc(C)c1C(=O)OC(C)C(=O)c1c[nH]c2ccccc12 (centres undefined),/,-1,/,-14,/,/
CCOC(=O)c1cc(C#N)c(N2CCN(C)CC2)nc1-c1ccccc1,57*,2,-4,-4,-16,5
C(=N\Nc1nc2ccccc2[nH]1)/c1cccc2cccnc12,31,-12,9,-5,10,-8
Cc1c(C(=O)N/N=C/c2cccnc2)sc(N)c1C#N,-2,40*,-8,-5,14,17
C=CCO[C@H]1CN(C(=O)OC)[C@@H](c2ccccc2Br)C[C@H]1OCC=C,/,/,/,-4,/,/
CC1(C(=O)NS(=O)(=O)c2ccc(F)cc2F)CCN1C(=O)CCc1ccc(Cl)cc1Cl (centres undefined),/,1,/,-6,/,/
CC(C)(C)Cc1c(-c2ccc(C#N)cc2)nc2ccc(Cl)cn12,/,0,/,-10,/,/
Cn1cc(C(=O)N/N=C/c2ccc(Br)c([N+](=O)[O-])c2)c2ccccc21,11,0,/,-20,/,55*
C=C1CC(Cn2cc(Br)c(=O)[nH]c2=O)(c2ccc(-c3ccccc3)cc2)OC1=O (centres undefined),/,-22,1,-15,16,30
O=C(Nc1ccc(F)cc1)C(c1cccc(F)c1)N1CCN(Cc2c(F)cccc2Cl)CC1 (centres undefined),/,/,/,-15,/,/
COc1cccc(-c2cnc(C(O)c3ccc(Cl)cc3)[nH]2)c1 (centres undefined),/,-2,/,-11,/,/
CCN1C(=O)[C@H]2[C@@H](c3ccc(C)cc3)N[C@]3(CCCN(Cc4ccc(OC)cc4)C3=O)[C@H]2C1=O,/,1,/,-2,/,/
CCc1ccc(NC(=O)CSC2=C(C#N)C(c3ccc4c(c3)OCO4)CC(=O)N2)cc1 (centres undefined),18,-2,2,/,2,64*
Cn1nc([N+](=O)[O-])nc1Sc1cccc2cccnc12,65*,2,-6,2,-13,4
Cc1cccc(N=Nc2ccc(O)c3ncccc23)c1,51,-14,-10,-6,101*,241*
COC(=O)C1CCN(C(=O)c2oc3c(Cl)cc(C)cc3c2C)CC1,9,-7,-5,-5,-6,33
CN(c1ccc(F)cc1)S(=O)(=O)c1ccc(Cl)c(C(=O)NCC2(N3CCOCC3)CCCCC2)c1,/,-9,-12,-2,-12,/
